# Measured values taken from ChEMBL document CHEMBL1938313, “Influence of the skeleton on the cytotoxicity of flavonoids” (Bioorg Med Chem, 2012).
# Experiments:
# HL-60 [1] = assay: Cell cycle arrest in human HL60 cells assessed as accumulation at S phase at 20 nM after 48 hrs by propidium iodide based flow cytometry analysis (reference value: 20.9 %); format: functional
# HL-60 [2] = assay: Cell cycle arrest in human HL60 cells assessed as accumulation at S phase at 20 nM after 24 hrs by propidium iodide based flow cytometry analysis (reference value: 22.3 %); format: functional
# HL-60 [3] = assay: Cell cycle arrest in human HL60 cells assessed as accumulation at Sub G1 phase at 20 nM after 48 hrs by propidium iodide based flow cytometry analysis (reference value: 4 %); format: functional
# HL-60 [4] = assay: Cell cycle arrest in human HL60 cells assessed as accumulation at G0/G1 phase at 20 nM after 24 hrs by propidium iodide based flow cytometry analysis (reference value: 50.6 %); format: functional
# HL-60 [5] = assay: Cell cycle arrest in human HL60 cells assessed as accumulation at G2/M phase at 20 nM after 48 hrs by propidium iodide based flow cytometry analysis (reference value: 23.9 %); format: functional
# HL-60 [6] = assay: Cell cycle arrest in human HL60 cells assessed as accumulation at G2/M phase at 20 nM after 24 hrs by propidium iodide based flow cytometry analysis (reference value: 24.8 %); format: functional
# HL-60 [7] = assay: Cell cycle arrest in human HL60 cells assessed as accumulation at Sub G1 phase at 20 nM after 24 hrs by propidium iodide based flow cytometry analysis (reference value: 2.3 %); format: functional
# HL-60 [8] = assay: Cell cycle arrest in human HL60 cells assessed as accumulation at G0/G1 phase at 20 nM after 48 hrs by propidium iodide based flow cytometry analysis (reference value: 51.2 %); format: functional
# KB [9] = assay: Cytotoxicity against human KB cells assessed as growth inhibition at 10 '-6 M after 72 hrs by MTS assay; format: functional; conditions: read-out: GI
# Outline: (§1)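 Cells seeded at 600 per well, dosed 24 h later from DMSO stocks over 0.5 nM–10 µM (DMSO 1% final in controls). KB was grown in D-MEM with 10% fetal calf serum; HL60 in complete RPMI. After 72 h, MTS was added for 3 h at 37 °C and A490 read. Inhibition % = (1 − OD treated/OD control) × 100, in triplicate; IC50 runs were in duplicate.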
# Ovis aries [10] = organism: Ovis aries; assay: Inhibition of sheep brain tubulin polymerization at 2 x 10 '-5 M after 10 mins by turbidimetry
# Outline: (§2)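 Microtubule protein was purified from sheep brain by two assembly/disassembly cycles (37 °C/0 °C) in 100 mM MES pH 6.6, 1 mM EGTA, 0.5 mM MgCl2. Compound in DMSO (1 µL) was added to 150 µL microtubule solution, incubated 10 min at 37 °C then 5 min at 0 °C, and turbidity read at 350 nm. Single tests were at ~2 × 10^-5 M; IC50 was also expressed relative to deoxypodophyllotoxin IC50.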
# HL-60 [11] = assay: Cell cycle arrest in human HL60 cells assessed as accumulation at Sub G1 phase at 100 nM after 24 hrs by propidium iodide based flow cytometry analysis (reference value: 2.3 %); format: functional
# HL-60 [12] = assay: Induction of apoptosis in human HL60 cells assessed as viable cells at 100 nM after 24 hrs using annexin-V-PE/7-AAD staining by flow cytometry analysis (reference value: 90.8 %); format: functional; conditions: HL-60, 24 h, read-out: Activity
# [13] = Inhibition of sheep brain tubulin polymerization after 10 mins by turbidimetry analysis; set-up: species or system Ovis aries; outline: as §2
# HL-60 [14] = assay: Cell cycle arrest in human HL60 cells assessed as accumulation at Sub G1 phase at 100 nM after 48 hrs by propidium iodide based flow cytometry analysis (reference value: 4 %); format: functional
# HL-60 [15] = assay: Induction of apoptosis in human HL60 cells assessed as late apoptotic cells at 100 nM after 24 hrs using annexin-V-PE/7-AAD staining by flow cytometry analysis (reference value: 0.8 %); format: functional
# HL-60 [16] = assay: Cell cycle arrest in human HL60 cells assessed as accumulation at S phase at 100 nM after 24 hrs by propidium iodide based flow cytometry analysis (reference value: 22.3 %); format: functional
# HL-60 [17] = assay: Cell cycle arrest in human HL60 cells assessed as accumulation at G2/M phase at 100 nM after 24 hrs by propidium iodide based flow cytometry analysis (reference value: 24.8 %); format: functional
# HL-60 [18] = assay: Cell cycle arrest in human HL60 cells assessed as accumulation at G0/G1 phase at 100 nM after 24 hrs by propidium iodide based flow cytometry analysis (reference value: 50.6 %); format: functional
# HL-60 [19] = assay: Cell cycle arrest in human HL60 cells assessed as accumulation at G2/M phase at 100 nM after 48 hrs by propidium iodide based flow cytometry analysis (reference value: 23.9 %); format: functional
# HL-60 [20] = assay: Cell cycle arrest in human HL60 cells assessed as accumulation at S phase at 100 nM after 48 hrs by propidium iodide based flow cytometry analysis (reference value: 20.9 %); format: functional
# HL-60 [21] = assay: Induction of apoptosis in human HL60 cells assessed as late apoptotic cells at 100 nM after 48 hrs using annexin-V-PE/7-AAD staining by flow cytometry analysis (reference value: 0.6 %); format: functional
# HL-60 [22] = assay: Induction of apoptosis in human HL60 cells assessed as early apoptotic cells at 100 nM after 24 hrs using annexin-V-PE/7-AAD staining by flow cytometry analysis (reference value: 7.5 %); format: functional
# HL-60 [23] = assay: Cytotoxicity against human HL60 cells assessed as growth inhibition after 72 hrs by MTS assay; conditions: HL-60, 72 h
# HL-60 [24] = assay: Induction of apoptosis in human HL60 cells assessed as viable cells at 100 nM after 48 hrs using annexin-V-PE/7-AAD staining by flow cytometry analysis (reference value: 83.9 %); format: functional; conditions: HL-60, 48 h, read-out: Activity
# HL-60 [25] = assay: Induction of apoptosis in human HL60 cells assessed as early apoptotic cells at 100 nM after 48 hrs using annexin-V-PE/7-AAD staining by flow cytometry analysis (reference value: 14.7 %); format: functional
# Ovis aries [26] = organism: Ovis aries; assay: Ratio of compound IC50 to DPPT IC50 for sheep brain tubulin; outline: as §2
# HL-60 [27] = assay: Cell cycle arrest in human HL60 cells assessed as accumulation at G0/G1 phase at 100 nM after 48 hrs by propidium iodide based flow cytometry analysis (reference value: 51.2 %); format: functional
# HL-60 [28] = assay: Cytotoxicity against human HL60 cells after 72 hrs by MTS assay; format: functional, cell-based; conditions: HL-60, 72 h; outline: as §1
# KB [29] = assay: Cytotoxicity against human KB cells after 72 hrs by MTS assay; format: functional, cell-based; outline: as §1
smiles,measurement,setting,value
COc1cc([C@@H]2c3cc4c(cc3C[C@H]3COC(=O)[C@@H]32)OCO4)cc(OC)c1OC [DESOXYPODOPHYLLOTOXIN],Activity,HL-60 [1],37.7%
same,Activity,HL-60 [2],9.5%
same,Activity,HL-60 [3],34.1%
same,Activity,HL-60 [4],25.2%
same,Activity,HL-60 [5],29.8%
same,Activity,HL-60 [6],57.6%
same,Activity,HL-60 [7],7.7%
same,Activity,HL-60 [8],23.5%
COc1ccc(C2COc3c(OC)c(OC)c(OC)c(O)c3C2=O)cc1N (configuration not stated),inhibition of growth at 1 µM,KB [9],4%
COc1ccc(-c2oc3c(OC)c(OC)c(OC)c(OC)c3c(=O)c2OC)cc1N,inhibition of growth at 1 µM,KB [9],17%
COc1ccc(-c2cc(=O)c3c(O)c(OC)c(OC)c(OC)c3o2)cc1N,inhibition of growth at 1 µM,KB [9],96%
COc1ccc(/C=C/C(=O)c2c(O)c(OC)c(OC)c(OC)c2OC)cc1N,inhibition of growth at 1 µM,KB [9],11%
COc1ccc(-c2cc(=O)c3c(OC)c(OC)c(OC)c(OC)c3o2)cc1N,inhibition of growth at 1 µM,KB [9],6%
COc1cc(OC)c(/C=C2\Oc3c(cc(OC)c(OC)c3OC)C2=O)cc1N,inhibition,Ovis aries [10],12%
same,inhibition of growth at 1 µM,KB [9],0%
COc1ccc(-c2oc3c(OC)c(OC)c(OC)cc3c(=O)c2OC)cc1N,inhibition of growth at 1 µM,KB [9],84%
COc1ccc(/C=C2\Oc3c(cc(OC)c(OC)c3OC)C2=O)c(O)c1O,Activity,HL-60 [11],14%
same,viability at 0.1 µM,HL-60 [12],84.1%
same,IC50,[13],8.6 µM
same,Activity,HL-60 [14],23.2%
same,Activity,HL-60 [15],1.9%
same,Activity,HL-60 [16],23.7%
same,Activity,HL-60 [17],52.5%
same,Activity,HL-60 [18],9.8%
same,Activity,HL-60 [19],17.2%
same,Activity,HL-60 [20],28.2%
same,Activity,HL-60 [21],0.8%
same,Activity,HL-60 [22],12.9%
same,IC50,HL-60 [23],100 µM
same,viability at 0.1 µM,HL-60 [24],77.1%
same,Activity,HL-60 [25],21.1%
same,Ratio IC50,Ovis aries [26],4
same,Activity,HL-60 [27],31.4%
COc1ccc(/C=C2\Oc3c(cc(OC)c(OC)c3OC)C2=O)cc1N,inhibition,Ovis aries [10],33%
same,Activity,HL-60 [11],13.9%
same,viability at 0.1 µM,HL-60 [12],85.4%
same,Activity,HL-60 [14],14%
same,IC50,HL-60 [28],0.18 µM
same,Activity,HL-60 [15],1.5%
same,Activity,HL-60 [16],18.7%
same,Activity,HL-60 [17],28.4%
same,Activity,HL-60 [18],39%
same,Activity,HL-60 [19],20.8%
same,Activity,HL-60 [20],22.5%
same,IC50,KB [29],0.4 µM
same,Activity,HL-60 [21],1.1%
same,inhibition of growth at 1 µM,KB [9],98%
same,Activity,HL-60 [22],12.1%
same,viability at 0.1 µM,HL-60 [24],81.7%
same,Activity,HL-60 [25],16.4%
same,Activity,HL-60 [27],42.6%
COc1cc(OC)c(/C=C2\Oc3c(OC)c(OC)c(OC)c(O)c3C2=O)cc1N,inhibition of growth at 1 µM,KB [9],0%
